The source made the active and inactive calls. The calls are words filed in the database; no cut-off is given here.
Experiments:
[1] = target: T1, Metabotropic glutamate receptor 6 (Homo sapiens, UniProt O15303); test: Agonist activity at mGlu6 (unknown origin) expressed in HEK293 cells coexpressing chimeric Gq/i protein assessed as increase in intracellular calcium accumulation by Fluo-4 AM dye based fluorescence assay; format: functional, cell-based
[2] = target: T2, Metabotropic glutamate receptor 4 (Homo sapiens, UniProt Q14833); test: Agonist activity at mGlu4 (unknown origin) expressed in HEK293 cells coexpressing chimeric Gq/i protein assessed as increase in intracellular calcium accumulation by Fluo-4 AM dye based fluorescence assay; format: functional, cell-based
Homo sapiens [3] = organism: Homo sapiens; test: (§1) Selectivity ratio of EC50 for mGlu8 (unknown origin) expressed in HEK293 cells coexpressing chimeric Gq/i protein assessed as increase in intracellular calcium accumulation to EC50 for mGlu4 (unknown origin) expressed in HEK293 cells coexpressing chimeric Gq/i protein assessed as increase in intracellular calcium accumulation; format: cell-based
Outline: (§2)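 Ratio of mGlu8 EC50 to mGlu4 EC50, both from the same functional assay. Both receptors were co-expressed in HEK293 cells with chimeric G-protein and EAAT3 and read by 3H-IP accumulation or by Fluo-4 Ca2+ release.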

[4] = target: T3, Metabotropic glutamate receptor 7 (Homo sapiens, UniProt Q14831); test: Agonist activity at mGlu7 (unknown origin) expressed in HEK293 cells coexpressing chimeric Gq/i protein assessed as increase in intracellular calcium accumulation by Fluo-4 AM dye based fluorescence assay; format: functional, cell-based
Homo sapiens [5] = organism: Homo sapiens; test: as §1, with “[3H]inositol phosphate” for “increase in intracellular calcium”; format: cell-based; outline: as §2
[6] = target: T4, Metabotropic glutamate receptor 8 (Homo sapiens, UniProt O00222); test: Agonist activity at mGlu8 (unknown origin) expressed in HEK293 cells coexpressing chimeric Gq/i protein assessed as [3H]inositol phosphate accumulation after 30 mins by scintillation and luminescence counting method; format: functional, cell-based
Outline: (§3)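 Receptor transiently co-expressed in HEK293 cells (electroporation) with chimeric G-protein and glutamate transporter EAAT3. Cells labelled overnight with 3H-myoinositol, stimulated with agonist 30 min, lysed 1 h in cold 0.1 M formic acid. 3H-IP isolated on Dowex ion exchange and counted. IP expressed relative to IP plus membrane radioactivity. Points in triplicate; EC50 from Hill-equation fit.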

[7] = target: T4, Metabotropic glutamate receptor 8; test: Agonist activity at mGlu8 (unknown origin) expressed in HEK293 cells coexpressing chimeric Gq/i protein assessed as increase in intracellular calcium accumulation by Fluo-4 AM dye based fluorescence assay; format: functional, cell-based
[8] = target: T2, Metabotropic glutamate receptor 4; test: Agonist activity at mGlu4 (unknown origin) expressed in HEK293 cells coexpressing chimeric Gq/i protein assessed as increase in intracellular calcium accumulation at 300 uM by Fluo-4 AM dye based fluorescence assay; format: functional, cell-based
[9] = target: T4, Metabotropic glutamate receptor 8; test: Agonist activity at mGlu8 (unknown origin) expressed in HEK293 cells coexpressing chimeric Gq/i protein assessed as increase in intracellular calcium accumulation at 300 uM by Fluo-4 AM dye based fluorescence assay; format: functional, cell-based
[10] = target: T2, Metabotropic glutamate receptor 4; test: Agonist activity at mGlu4 (unknown origin) expressed in HEK293 cells coexpressing chimeric Gq/i protein assessed as [3H]inositol phosphate accumulation after 30 mins at 100 uM by scintillation and luminescence counting method; format: functional, cell-based; outline: as §3
[11] = target: T1, Metabotropic glutamate receptor 6; test: Agonist activity at mGlu6 (unknown origin) expressed in HEK293 cells coexpressing chimeric Gq/i protein assessed as [3H]inositol phosphate accumulation after 30 mins by scintillation and luminescence counting method; format: functional, cell-based; outline: as §3
[12] = target: T3, Metabotropic glutamate receptor 7; test: Agonist activity at mGlu7 (unknown origin) expressed in HEK293 cells coexpressing chimeric Gq/i protein assessed as [3H]inositol phosphate accumulation at 300 uM after 30 mins by scintillation and luminescence counting method; format: functional, cell-based; outline: as §3
[13] = target: Ionotropic glutamate receptor NMDA1/2B (Rattus norvegicus, UniProt P35439+Q01097); test: Antagonist activity at rat GluN1a/mouse GluN2B receptors expressed in Xenopus laevis oocytes assessed as inhibition of L-glutamate/[…] induced current amplitude at holding potential of -60 mV by […]; format: cell-based
[14] = target: Metabotropic glutamate receptor 4 (Rattus norvegicus) (UniProt P31423); test: Agonist activity at mGlu4 in rat purkinje cells assessed as mean decrease in parallel fiber-induced excitary postsynaptic currents amplitude for second response at 100 uM treated for 5 mins by whole cell patch clamp assay relative to control; format: cell-based; design: scale not given: the % may be the effect or the level left
Outline: (§4)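 Sagittal cerebellar vermis slices (250 μm) from 18−29-day-old rats. Purkinje cells whole-cell clamped at 28−30 °C. Parallel-fiber EPSCs evoked by paired stimuli 40 ms apart; PPF taken as second/first amplitude, averaged per cell. Agonist bath-applied 5 min from a 40 mM water stock. EC50 and Hill coefficient fitted across independent experiments.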

[15] = target: Metabotropic glutamate receptor 4 (Rattus norvegicus) (UniProt P31423); test: Agonist activity at mGlu4 assessed as decrease in PF-induced presynaptic calcium amplitude in rat coronal slices at 100 uM by Fluo-4FF-AM dye based fluorescence assay relative to control; format: functional; design: scale not given: the % may be the effect or the level left
Outline: (§5)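 Coronal cerebellar slices (250 μm) from 18−29-day-old rats. Parallel fibers loaded by focal Fluo-4FF-AM (100 μM); recording at least 45 min later at 28−30 °C. Excitation 485 nm, emission 530 nm, photometer in a 20×50 μm window over the molecular layer. ΔF/F bleach-corrected. Agonist bath-applied from a 40 mM water stock; EC50 and Hill coefficient fitted.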

[16] = target: Metabotropic glutamate receptor 4 (Rattus norvegicus) (UniProt P31423); test: (§6) Agonist activity at mGlu4 assessed as decrease in PF-induced presynaptic calcium amplitude in rat coronal slices by Fluo-4FF-AM dye based fluorescence assay; format: functional; outline: as §5
[17] = target: Metabotropic glutamate receptor 4 (Rattus norvegicus, UniProt P31423); test: as §6; format: functional; outline: as §5
[18] = target: Metabotropic glutamate receptor 4 (Mus musculus, UniProt Q68EF4); test: Agonist activity at mGlu4 in C57/Bl6 mouse GP neurons assessed as inhibition of striatopallidal GABAergic inhibitory postsynaptic current amplitude by whole cell patch clamp assay
[19] = target: Metabotropic glutamate receptor 4 (Rattus norvegicus) (UniProt P31423); test: Agonist activity at mGlu4 in rat purkinje cells assessed as mean decrease in parallel fiber-induced excitary postsynaptic currents amplitude for first response treated for 5 mins by whole cell patch clamp assay; format: cell-based; outline: as §4
[20] = target: Metabotropic glutamate receptor 4 (Rattus norvegicus) (UniProt P31423); test: Agonist activity at mGlu4 in rat purkinje cells assessed as increase in mean paired-pulse facilitation at 100 uM treated for 5 mins by whole cell patch clamp assay relative to control; format: cell-based; outline: as §4
[21] = target: Glutamate NMDA receptor; Grin1/Grin2a (Rattus norvegicus, UniProt P35439+Q00959); test: Antagonist activity at rat GluN1a/GluN2A receptors expressed in Xenopus laevis oocytes assessed as inhibition of L-glutamate/[…] induced current amplitude at holding potential of -60 mV by […]; format: cell-based
[22] = target: Metabotropic glutamate receptor 4 (Rattus norvegicus) (UniProt P31423); test: Agonist activity at mGlu4 in rat purkinje cells assessed as mean decrease in parallel fiber-induced excitary postsynaptic currents amplitude for first response at 100 uM treated for 5 mins by whole cell patch clamp assay relative to control; format: cell-based; design: scale not given: the % may be the effect or the level left; outline: as §4
[23] = target: Metabotropic glutamate receptor 4 (Mus musculus) (UniProt Q68EF4); test: Agonist activity at mGlu4 in C57/Bl6 mouse GP neurons assessed as inhibition of striatopallidal GABAergic inhibitory postsynaptic current amplitude at 3 uM by whole cell patch clamp assay relative to control
[24] = target: T3, Metabotropic glutamate receptor 7; test: Agonist activity at mGlu7 (unknown origin) expressed in HEK293 cells coexpressing chimeric Gq/i protein assessed as increase in intracellular calcium accumulation at 300 uM by Fluo-4 AM dye based fluorescence assay; format: functional, cell-based

T1 sequence (O15303 whole entry): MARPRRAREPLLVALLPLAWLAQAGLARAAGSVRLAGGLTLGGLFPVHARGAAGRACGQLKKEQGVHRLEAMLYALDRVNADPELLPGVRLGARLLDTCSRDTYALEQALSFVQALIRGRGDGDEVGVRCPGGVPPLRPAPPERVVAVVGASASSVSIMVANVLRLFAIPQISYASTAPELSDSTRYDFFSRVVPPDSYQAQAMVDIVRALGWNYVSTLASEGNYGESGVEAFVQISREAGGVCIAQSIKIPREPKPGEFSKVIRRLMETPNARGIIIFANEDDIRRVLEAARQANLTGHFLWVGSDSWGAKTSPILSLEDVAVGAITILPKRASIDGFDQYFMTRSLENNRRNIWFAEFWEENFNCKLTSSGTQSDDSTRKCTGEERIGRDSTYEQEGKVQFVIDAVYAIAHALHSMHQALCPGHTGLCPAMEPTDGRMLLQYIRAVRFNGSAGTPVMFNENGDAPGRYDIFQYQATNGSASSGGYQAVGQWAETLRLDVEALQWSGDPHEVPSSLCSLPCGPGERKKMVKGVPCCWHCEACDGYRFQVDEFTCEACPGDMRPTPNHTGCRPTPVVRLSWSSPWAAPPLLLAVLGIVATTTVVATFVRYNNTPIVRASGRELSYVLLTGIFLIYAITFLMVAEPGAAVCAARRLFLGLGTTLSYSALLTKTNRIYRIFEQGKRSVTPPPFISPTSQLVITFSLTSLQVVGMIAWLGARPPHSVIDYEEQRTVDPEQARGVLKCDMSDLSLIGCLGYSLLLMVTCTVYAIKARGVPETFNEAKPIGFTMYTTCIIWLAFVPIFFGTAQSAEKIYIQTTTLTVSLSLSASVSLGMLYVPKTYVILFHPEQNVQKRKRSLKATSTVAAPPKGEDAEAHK
T4 sequence (O00222 whole entry): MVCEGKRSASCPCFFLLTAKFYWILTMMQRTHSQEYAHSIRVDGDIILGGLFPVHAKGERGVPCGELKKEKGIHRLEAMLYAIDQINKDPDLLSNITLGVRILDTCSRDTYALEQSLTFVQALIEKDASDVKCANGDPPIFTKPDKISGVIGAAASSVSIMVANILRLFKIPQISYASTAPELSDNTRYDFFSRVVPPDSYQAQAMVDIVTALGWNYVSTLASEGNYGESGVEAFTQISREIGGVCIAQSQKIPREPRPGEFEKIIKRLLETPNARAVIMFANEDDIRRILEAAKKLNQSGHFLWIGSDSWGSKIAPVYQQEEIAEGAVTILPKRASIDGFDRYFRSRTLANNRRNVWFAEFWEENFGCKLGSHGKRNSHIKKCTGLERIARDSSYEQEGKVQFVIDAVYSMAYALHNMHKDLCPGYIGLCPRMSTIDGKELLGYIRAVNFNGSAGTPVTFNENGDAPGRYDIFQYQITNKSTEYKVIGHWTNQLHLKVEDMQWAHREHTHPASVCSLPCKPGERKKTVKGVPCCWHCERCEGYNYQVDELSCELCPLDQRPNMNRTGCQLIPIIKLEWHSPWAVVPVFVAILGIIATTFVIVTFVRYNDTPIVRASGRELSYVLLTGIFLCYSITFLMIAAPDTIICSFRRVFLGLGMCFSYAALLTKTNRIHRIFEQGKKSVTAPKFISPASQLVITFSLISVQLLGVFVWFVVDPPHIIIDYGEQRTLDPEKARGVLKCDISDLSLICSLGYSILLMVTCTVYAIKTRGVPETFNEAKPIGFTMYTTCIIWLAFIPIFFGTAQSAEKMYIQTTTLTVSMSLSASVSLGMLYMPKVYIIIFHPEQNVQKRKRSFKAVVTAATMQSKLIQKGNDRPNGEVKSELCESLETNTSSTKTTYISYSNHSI
T3 sequence (Q14831 whole entry): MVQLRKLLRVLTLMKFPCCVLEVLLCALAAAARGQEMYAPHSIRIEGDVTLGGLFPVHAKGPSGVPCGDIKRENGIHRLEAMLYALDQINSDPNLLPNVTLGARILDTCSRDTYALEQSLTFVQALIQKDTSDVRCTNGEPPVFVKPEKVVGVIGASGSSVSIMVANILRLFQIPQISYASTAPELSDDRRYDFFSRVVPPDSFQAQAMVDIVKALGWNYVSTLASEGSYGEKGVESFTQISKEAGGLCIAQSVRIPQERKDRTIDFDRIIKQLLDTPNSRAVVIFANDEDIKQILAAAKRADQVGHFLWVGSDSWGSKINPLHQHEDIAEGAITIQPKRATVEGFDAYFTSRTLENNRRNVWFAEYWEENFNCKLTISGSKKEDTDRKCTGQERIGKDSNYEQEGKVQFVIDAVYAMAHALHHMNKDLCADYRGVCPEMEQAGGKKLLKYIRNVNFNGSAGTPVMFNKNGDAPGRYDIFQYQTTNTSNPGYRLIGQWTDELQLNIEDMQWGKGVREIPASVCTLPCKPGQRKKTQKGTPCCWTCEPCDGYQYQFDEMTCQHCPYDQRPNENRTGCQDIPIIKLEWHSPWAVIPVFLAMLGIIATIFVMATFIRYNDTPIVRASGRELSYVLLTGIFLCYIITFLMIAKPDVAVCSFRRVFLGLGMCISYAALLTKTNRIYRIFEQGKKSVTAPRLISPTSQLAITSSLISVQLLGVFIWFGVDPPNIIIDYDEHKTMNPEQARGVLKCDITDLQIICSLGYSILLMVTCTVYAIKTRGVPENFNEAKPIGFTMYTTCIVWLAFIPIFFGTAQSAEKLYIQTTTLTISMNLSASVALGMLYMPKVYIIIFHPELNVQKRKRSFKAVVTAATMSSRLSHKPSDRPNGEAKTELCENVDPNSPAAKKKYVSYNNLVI
T2 sequence (Q14833 whole entry): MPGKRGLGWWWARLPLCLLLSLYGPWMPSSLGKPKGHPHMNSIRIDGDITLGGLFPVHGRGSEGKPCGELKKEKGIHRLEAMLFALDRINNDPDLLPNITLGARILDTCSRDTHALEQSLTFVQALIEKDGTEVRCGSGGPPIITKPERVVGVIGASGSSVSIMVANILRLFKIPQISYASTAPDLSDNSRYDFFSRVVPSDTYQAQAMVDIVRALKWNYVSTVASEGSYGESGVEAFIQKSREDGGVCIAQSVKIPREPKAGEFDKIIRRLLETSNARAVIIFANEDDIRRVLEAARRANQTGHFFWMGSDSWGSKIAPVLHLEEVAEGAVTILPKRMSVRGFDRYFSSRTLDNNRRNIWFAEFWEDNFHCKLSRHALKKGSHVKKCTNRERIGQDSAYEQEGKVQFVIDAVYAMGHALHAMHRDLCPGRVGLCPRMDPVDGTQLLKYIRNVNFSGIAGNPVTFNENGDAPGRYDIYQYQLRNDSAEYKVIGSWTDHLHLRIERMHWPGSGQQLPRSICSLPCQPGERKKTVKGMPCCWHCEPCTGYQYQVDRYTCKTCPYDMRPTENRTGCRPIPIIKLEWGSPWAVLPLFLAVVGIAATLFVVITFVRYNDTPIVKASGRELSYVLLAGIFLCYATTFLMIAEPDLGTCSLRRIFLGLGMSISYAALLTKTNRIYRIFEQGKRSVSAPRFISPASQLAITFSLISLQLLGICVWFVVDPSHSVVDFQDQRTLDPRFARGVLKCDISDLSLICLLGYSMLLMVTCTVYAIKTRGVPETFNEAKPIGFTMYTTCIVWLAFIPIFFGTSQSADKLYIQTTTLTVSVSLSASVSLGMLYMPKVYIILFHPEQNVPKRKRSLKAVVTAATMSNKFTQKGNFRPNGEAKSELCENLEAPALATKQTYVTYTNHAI
Chain of Metabotropic glutamate receptor 4 (Rattus norvegicus) (P31423 whole entry): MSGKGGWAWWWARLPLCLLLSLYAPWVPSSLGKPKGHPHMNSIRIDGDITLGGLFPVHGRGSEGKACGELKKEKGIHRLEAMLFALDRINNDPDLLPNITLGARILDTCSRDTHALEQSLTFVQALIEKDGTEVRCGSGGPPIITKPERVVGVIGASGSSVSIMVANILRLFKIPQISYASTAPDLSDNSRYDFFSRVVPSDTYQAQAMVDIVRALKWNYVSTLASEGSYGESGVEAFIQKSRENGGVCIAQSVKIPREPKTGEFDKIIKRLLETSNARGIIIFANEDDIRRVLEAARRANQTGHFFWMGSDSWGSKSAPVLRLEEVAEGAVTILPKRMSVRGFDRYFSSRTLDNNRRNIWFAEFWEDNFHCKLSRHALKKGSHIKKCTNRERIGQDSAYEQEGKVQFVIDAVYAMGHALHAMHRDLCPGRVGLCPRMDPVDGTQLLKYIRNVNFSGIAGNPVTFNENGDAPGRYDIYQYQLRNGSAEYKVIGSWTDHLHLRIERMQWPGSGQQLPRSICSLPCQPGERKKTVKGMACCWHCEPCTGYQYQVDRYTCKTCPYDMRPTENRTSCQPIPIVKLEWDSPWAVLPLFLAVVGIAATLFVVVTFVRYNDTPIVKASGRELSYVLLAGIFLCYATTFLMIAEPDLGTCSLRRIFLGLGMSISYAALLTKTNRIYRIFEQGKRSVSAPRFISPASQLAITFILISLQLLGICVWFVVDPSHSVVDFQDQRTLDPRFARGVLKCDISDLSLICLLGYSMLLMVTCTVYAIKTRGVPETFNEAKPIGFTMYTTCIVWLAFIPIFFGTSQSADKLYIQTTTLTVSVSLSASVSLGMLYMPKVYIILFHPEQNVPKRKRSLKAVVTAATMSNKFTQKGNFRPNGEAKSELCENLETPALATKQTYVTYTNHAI
Chain of Metabotropic glutamate receptor 4 (Mus musculus, UniProt Q68EF4) (Q68EF4 whole entry): as the sequence (P31423 whole entry) above, with A24G, P25S, G280A, M339T, L482R, I705V, G713C, T895A counted along it
Chain of Metabotropic glutamate receptor 4 (Mus musculus) (Q68EF4 whole entry): as the sequence (P31423 whole entry) above, with A24G, P25S, G280A, M339T, L482R, I705V, G713C, T895A counted along it
Chain of Metabotropic glutamate receptor 4 (Rattus norvegicus, UniProt P31423) (P31423 whole entry): as the sequence (P31423 whole entry) above

SMILES	EC50 [1] [µM]	EC50 [2] [µM]	EC50 [4] [µM]	EC50 [6] [µM]	EC50 [7] [µM]	Ratio EC50 (Homo sapiens [3])	Ratio EC50 (Homo sapiens [5])	further results
N[C@@H](CCP(=O)(O)C(O)c1ccc([N+](=O)[O-])cc1)C(=O)O (some centres not stated)	4.6	0.64	> 100	0.53	0.49	0.8	1.4	–
COc1cc(C(O)P(=O)(O)CCC[C@H](N)C(=O)O)cc([N+](=O)[O-])c1O (some centres not stated)	–	–	–	–	–	–	–	Activity [8]: inactive; Activity [9]: inactive
N[C@@H](CCP(=O)(O)C(O)c1ccccc1C(=O)O)C(=O)O (some centres not stated)	–	–	–	–	–	–	–	Activity [10]: inactive
N[C@@H](CCCP(=O)(O)C(O)c1ccc(OCC(=O)O)cc1)C(=O)O (some centres not stated)	–	–	–	–	–	–	–	Activity [8]: inactive; Activity [9]: inactive
N[C@@H](CCP(=O)(O)C(O)c1c(F)c(F)c(F)c(F)c1F)C(=O)O (some centres not stated)	30	5.6	> 100	18.5	7.6	1.4	3.7	–
N[C@@H](CCP(=O)(O)C(O)c1cccc(C(=O)O)c1)C(=O)O (some centres not stated)	–	–	–	125	–	–	5.8	EC50 [11]: > 100 µM
N[C@H](C(=O)O)c1ccc(C(=O)O)c(C(=O)O)c1	3.2 to 6.2	3.2	30 to 100	0.023	0.044	0.014	0.012	–

The next lines start with results.

EC50 [1] [µM]	EC50 [2] [µM]	EC50 [4] [µM]	EC50 [6] [µM]	EC50 [7] [µM]	SMILES	Ratio EC50 (Homo sapiens [3])	Ratio EC50 (Homo sapiens [5])	further results
4	3.3	–	5.6	1.6	Cc1ccc(C(O)P(=O)(O)CC[C@H](N)C(=O)O)cc1[N+](=O)[O-] (some centres not stated)	0.5	1.6	EC50 [11]: > 100 µM; Activity [12]: inactive
–	0.9	–	–	19.4	COc1cc(C(O)P(=O)(O)CC[C@H](N)C(=O)O)cc([N+](=O)[O-])c1O (mixture of isomers)	–	–	IC50 [13]: 2300 µM; Activity [14]: 26.4%; Activity [15]: 12.5%; Activity [16]: Dose-dependent effect; Imax [16]: 40%; EC50 [17]: 20 µM; EC50 [18]: 0.2 µM; Activity [19]: Dose-dependent effect; Activity [20]: 2.29 to 2.91%; IC50 [21]: 1100 µM; Activity [22]: 39.2%; Imax [23]: 40%
26	4.3	> 100	5.4	32.8	N[C@@H](CCP(=O)(O)C(O)c1cc(O)c(O)c([N+](=O)[O-])c1)C(=O)O (some centres not stated)	7.6	1.1	–
> 100	11.6	–	–	–	COc1cc(C(N)P(=O)(O)CC[C@H](N)C(=O)O)cc([N+](=O)[O-])c1O (some centres not stated)	3	–	Activity [24]: inactive

Source: ChEMBL document CHEMBL4033785, “Increased Potency and Selectivity for Group III Metabotropic Glutamate Receptor Agonists Binding at Dual sites” (J Med Chem, 2018)
